EBV gp42 block: Epstein-Barr virus gp42 inhibitors, primary screen, biochemical, uHTS, fluorescence polarization. Glycoprotein 42 (Epstein-Barr virus (strain AG876)), Q1HVG2. Fluorescence polarization binding assay, mP read-out. inhibition, % (tested at 21.74 µM). hit rate 0.42% among 220,000; in the data active means inhibition above about 50%
Target sequence (Q1HVG2 whole entry, looked up): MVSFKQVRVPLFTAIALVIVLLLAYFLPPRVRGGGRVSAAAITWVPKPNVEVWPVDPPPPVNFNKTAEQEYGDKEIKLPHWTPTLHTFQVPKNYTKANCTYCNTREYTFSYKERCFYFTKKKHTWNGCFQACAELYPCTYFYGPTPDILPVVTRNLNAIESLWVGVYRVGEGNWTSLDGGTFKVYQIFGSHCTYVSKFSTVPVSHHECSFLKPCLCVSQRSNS
WT yeast gro inh: growth inhibition of WT strain, primary screen, mitochondrial fusion inhibitor project, WT and mutant strains, chemical genetic. mitochondrial fusion phenotypic screen. inhibition, % at 10 µM. hit rate 2.1% among 190,000; in the data active means inhibition above about 58%; tested in S. cerevisiae
GRIN3A LBD mod: binders of NR3A ligand-binding domain, primary screen, biophysical, differential scanning fluorimetry, uHTS | Glutamate receptor ionotropic, NMDA 3A (GRIN3A) ligand-binding domain | NR3A LBD differential scanning fluorimetry, Tm shift; 0% = protein alone, 100% = glycine-bound protein | Tm shift relative to glycine control, % at 25 µM | hit rate 2.5% among 340,000 | AID 1259313, 2017;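 active means melting temperature shift of at least 10% of the positive control shift, at one fixed dose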
Tb MetRS inh: T. brucei MetRS inhibitors, primary screen, biochemical, luminescence | methionyl-tRNA synthetase (Trypanosoma brucei brucei) | purified T. brucei MetRS, ATP depletion, Kinase-Glo luminescence | inhibition, % at 11.9 µM | hit rate 0.4% among 360,000;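 active means inhibition above a per-plate cutoff of the control wells' mean inhibition plus 3 SD, cut at about 5.5% in these data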;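 further: 0% = DMSO wells median and 100% = median of wells with control inhibitor compound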
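Test system – parasite MetRS enzyme · Reagent – substrates ATP, L-methionine and bulk Escherichia coli tRNA · Doses – 11.9 µM compound single dose, 0.9% DMSO · Times – 15 min enzyme-compound preincubation, 2 h reaction, 10 min detection, 25 °C · Signal – Kinase-Glo luminescence, ATP depletion format · Controls – DMSO-only wells as low control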
CHOP inh: inhibitors of CHOP promoter induction, primary screen, cell-based, unfolded protein response, luciferase reporter; CHO-K1 CHOP-promoter luciferase, tunicamycin-induced, 15-18 h; hit rate 3.8% among 220,000; inhibition, % at 10 µM;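 active means compounds that reduced the stress-induced luciferase reporter signal by more than about 70% of percent inhibition, limit read from the data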;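 further: 0% = tunicamycin plus vehicle and 100% = wells without tunicamycin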
MPTP inh: mitochondrial permeability transition pore inhibitors, primary screen, biochemical, isolated mouse mitochondria, absorbance; Ca2+ swelling absorbance, 30 min; inhibition, % at 10 µM; hit rate 1.4% among 360,000;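 active means inhibition of 50% or more, scaled per plate between neutral and stimulator controls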;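 further: 0% = DMSO wells given calcium and 100% = 1 mM EGTA wells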
The depositor's hits bear a star; . = no result given; ! = not confirmed by another sample. Shown are actives, neighbours in structure and some others; about 6.4% of the full set was active somewhere.

SMILES	EBV gp42 block	WT yeast gro inh	GRIN3A LBD mod	Tb MetRS inh	CHOP inh	MPTP inh
COc1cccc(S(=O)(=O)Nc2noc3ccccc23)c1	.	.	-2.7	-0.1	.	0.6
NS(=O)(=O)c1ccc(CCNC(=O)Cn2c(=O)c3cccn3c3cccnc32)cc1	.	.	1.7	1.0	.	-1.6
CCOC(=O)c1c(NC(=O)COC(=O)Cn2cnc3ccccc32)sc2c1CCC(C)C2 (stereo not drawn)	-2.9	41.3	-7.6	-1.2	71.9*	-1.3
Cc1nnc(-c2cccc(Br)c2)c2cn(-c3cccc(Br)c3)nc12	-10.6	31.9	-2.6	-0.7	75.3*	23.4
C=CCNC(=S)NNc1nc(Nc2ccccc2)nc(N2CCCCC2)n1	-10.2	2.2	-10.1	-0.1	73.9*	-0.5
CN(Cc1ccccc1F)c1ncnc2sccc12	.	.	2.0	0.5	.	-1.7
NC(=O)c1ccsc1NC(=O)COC(=O)c1ccc([N+](=O)[O-])o1	.	.	12.0*	0.0	.	-0.5
Oc1ccc2ccccc2c1C=Nc1ccccc1-c1nc2ccccc2[nH]1	-35.1	-5.8	-3.9	-0.3	72.6*	3.3
Oc1cccc(Nc2nc(-c3ccccc3Cl)nc3ccccc23)c1	.	.	17.3*	0.2	.	0.9
COc1cccc(-n2nnnc2SCC(=O)Nc2nc3c(s2)CCCC3)c1	-1.6	-7.1	-4.1	-0.3	9.0	-0.6
O=C(Oc1ccc(-c2nnco2)cc1)c1ccc(Br)o1	.	.	0.2	-0.3	.	-1.4
Cc1ccc(N2CC(C(=O)OCC(=O)Nc3ccc(Cl)cc3)CC2=O)cc1 (stereo not drawn)	.	.	4.0	0.2	.	1.4
N#CCCN(CCC#N)c1nncs1	-5.7	10.2	-1.8	0.4	-7.9	-11.2
Cn1c(O)c(N=NC(=S)Nc2ccccc2F)c2cc(S(=O)(=O)N3CCOCC3)ccc21	-8.4	73.8*	-6.1	-0.8	-110.0	-0.2
CCOC(=O)c1ccc(NNC(=O)CC)c([N+](=O)[O-])c1	-19.1	-18.8	1.6	-0.9	-5.6	-0.5
CCCOC(=O)c1ccc(-c2c(C)noc2-c2ccc(OC)cc2O)o1	-7.3	33.3	-15.2	-0.7	92.9*	11.6
Nc1nn(-c2ccccc2)nc1C(=O)OCc1ccccc1	-15.3	.	1.2	-0.5	25.5	3.1
O=C(Oc1ccc2ccccc2c1Cl)N1CCCC1	-16.9	10.3	1.6	-0.8	-11.6	-0.1
O=C(O)CN1C(=O)/C(=C\c2cc([N+](=O)[O-])ccc2OCc2ccccc2Cl)SC1=S	.	.	-4.5	0.1	.	0.5
COc1cccc(-c2cc(C(=O)N3CCCc4ccccc43)no2)c1	1.1	22.6	-3.1	0.1	73.1*	-0.8
CCCCNC(=O)c1ccc(CNc2c(N3CCC(C(=O)OCC)CC3)c(=O)c2=O)cc1	-4.2	2.2	11.2*!	0.0	3.5	0.2
CC(C)NC(=O)c1cc(C2CCCCN2C(=O)c2ccc(Cl)cc2)on1 (stereo not drawn)	.	.	.	0.1	.	2.8
COc1cccc2cc(-c3nc(-c4cccs4)cs3)c(=O)oc12	27.5	-19.8	-5.7	1.5	-12.6	0.0
COCCN(C(=S)Nc1c(C)cc(C)cc1C)C(C)c1cccs1 (stereo not drawn)	-23.9	65.2*	-3.5	-0.3	16.2	0.8
CC(=O)Nc1ccc(S(=O)(=O)N=S(C)(C)=O)cc1	-7.8	5.2	-0.3	-0.9	-8.4	-1.5
SMILES	EBV gp42 block	WT yeast gro inh	GRIN3A LBD mod	Tb MetRS inh	CHOP inh	MPTP inh
CC(C)c1ccc(NC(=O)CN2C(=O)NC(Cc3c[nH]c4ccccc34)C2=O)cc1 (stereo not drawn)	.	.	13.3*	-0.3	.	0.7
Cc1cc(C(=O)COC(=O)CNC(=O)c2ccccc2)c(C)n1CC1CCCO1 (stereo not drawn)	-10.9	2.9	-1.6	-1.0	90.1*	1.3
O=C(/C=C/c1ccccc1[N+](=O)[O-])c1ccccc1Br	1.4	69.1*	0.7	-1.5	-50.3	-1.7
Cn1cccc1-c1nc2ccc(NC(=O)c3ccc([N+](=O)[O-])cc3)cc2[nH]1	2.5	-6.8	27.1*	-0.4	39.0	4.4
O=C(Cc1cccs1)NNC(=S)NC(=O)c1ccccc1	-1.7	10.8	-1.0	-1.0	32.8	0.1
O=C(CSc1ncc(-c2ccccc2)n1C1CCCC1)N1CCc2ccccc21	-11.1	-6.3	-3.1	-0.4	74.6*	7.6
Cc1cn(S(=O)(=O)c2cc(Br)ccc2Br)cn1	1.6	-10.8	10.0*	0.2	31.6	-0.2
CC(=O)Nc1cccc(-c2nc3ccc(NC(C)=O)cc3[nH]2)c1	-14.6	6.0	-5.7	0.1	-17.6	-5.3
CCc1ccc(/C=N/NC(=S)NCCc2ccccc2)cc1	-16.1	-17.3	0.1	-0.9	47.2	3.2
COc1cccc(NC(=O)c2ccc(NS(=O)(=O)c3cccs3)cc2)c1	.	.	-3.2	-0.4	.	-3.1
COc1cc([C@H]2OC[C@H]3[C@@H]2CO[C@@H]3c2ccc(O[C@H]3O[C@H](CO)[C@@H](O)[C@H](O)[C@H]3O)c(OC)c2)ccc1O[C@@H]1O[C@H](CO)[C@@H](O)[C@H](O)[C@H]1O	.	.	15.7*	-0.3	.	-1.6
CCNc1nc(NCC)n2c(SCC(=O)Nc3cccc(Cl)c3)nnc2n1	.	.	1.8	-0.6	.	1.2
O=C(N/N=C\c1cc(Br)cs1)C1COc2ccccc2O1 (stereo not drawn)	-16.8	1.6	2.7	-0.1	79.9*	-2.3
COC(=O)NCC(C)OC(=O)Nc1cccc(Cl)c1 (stereo not drawn)	-5.6	1.0	-0.9	-1.0	-19.2	-1.3
O=C(/C=C/[C@H]1O[C@@H](n2cnc3c(NC(=O)c4ccccc4)ncnc32)[C@H](O)[C@@H]1O)NCCc1c[nH]c2ccccc12	.	.	.	0.2	.	0.7
Cc1nn(-c2ccccc2)cc1C(c1c(N)[nH]c(=S)[nH]c1=O)c1c(N)[nH]c(=S)[nH]c1=O	-13.3	-5.0	15.9*	-0.2	1.4	0.6
NNC(=O)/C(=N/Nc1ccccc1)S(=O)(=O)c1ccc(Cl)cc1	-11.1	69.0*	-3.7	-0.1	54.8	1.5
O=C1/C(=C\c2cccc(O)c2)SC(=S)N1Cc1ccccc1	.	.	4.7	-0.7	.	4.0
COc1cc2cc(NC(C)=O)cc(NCc3ccccc3)c2cc1OC	.	.	11.9*	0.2	.	0.1
CC(=C/c1ccccc1)/C=N/NC(=O)c1cnccn1	144.3*	-0.3	-10.3	0.0	-4.6	-1.9
Cc1ccc(S(=O)(=O)Nc2nc3ccccc3nc2N2CCOCC2)cc1	.	.	-0.2	-0.3	.	-1.2
CC1(C)Cc2cccc(OCC(=O)OCc3nnc(-c4ccccc4)o3)c2O1	.	.	3.2	-0.1	.	0.5
O=C(COC(=O)c1ccc2c(c1)OCCO2)Nc1cc(S(=O)(=O)N2CCOCC2)ccc1Cl	-3.1	-6.0	-0.9	0.2	-0.4	-1.2
O=C(COC(=O)c1ccco1)Nc1ccc(Br)cc1	-12.0	4.9	10.8*	1.4	12.6	0.5

Screening data (PubChem)
